# Test system: Penicillium citrinum
# Experiment: Fungitoxicity against Penicillium citrinum assessed as inhibition of mycelia growth at 28 +/- 1 degC at 1000 ug/mL for 96 hr by poisoned food technique
# Format: functional
# How it was run: (§1)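 Poisoned food technique in Czapek's agar dishes, with test compound incorporated at 10, 100 or 1000 μg/mL. Fungus inoculated at the dish centre and incubated 96 h at 28 ± 1 °C. Percent inhibition = 100 × (mean hyphal diameter in control − mean hyphal diameter in test) / mean hyphal diameter in control. Three replicate assays per treatment and six replicate controls. Griseofulvin and Dithane M-45 served as standards.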
row,Structure (SMILES),inhibition at 1000 µg/mL
1,Cc1ccc([Se](=O)(=O)c2ncn([C@H]3C[C@H](O)[C@@H](CO)O3)n2)cc1,80%
2,COc1ccc([Se](=O)(=O)c2ncn([C@H]3C[C@H](OC(C)=O)[C@@H](COC(C)=O)O3)n2)cc1,64%
3,Cc1ccc([Se](=O)(=O)c2ncn([C@@H]3O[C@H](CO)[C@@H](O)[C@H]3O)n2)cc1,80%
4,CC(=O)OC[C@H]1O[C@@H](n2cnc([Se](=O)(=O)c3ccc(C)cc3)n2)[C@H](OC(C)=O)[C@@H]1OC(C)=O,51%
5,CC(=O)OC[C@H]1O[C@@H](n2cnc([Se](=O)(=O)c3ccccc3)n2)[C@H](OC(C)=O)[C@@H]1OC(C)=O,38%
6,COc1ccc([Se](=O)(=O)c2ncn([C@@H]3O[C@H](COC(C)=O)[C@@H](OC(C)=O)[C@H]3OC(C)=O)n2)cc1,47%
7,COc1ccc([Se](=O)(=O)c2ncn([C@@H]3O[C@H](CO)[C@@H](O)[C@H]3O)n2)cc1,99%
8,CC(=O)OC[C@H]1O[C@@H](n2cnc([Se](=O)(=O)c3ccc([N+](=O)[O-])cc3)n2)C[C@@H]1OC(C)=O,51%
9,O=[N+]([O-])c1ccc([Se](=O)(=O)c2ncn([C@H]3C[C@H](O)[C@@H](CO)O3)n2)cc1,87%
10,O=[Se](=O)(c1ccc(Cl)cc1)c1ncn([C@H]2C[C@H](O)[C@@H](CO)O2)n1,75%

# Test system: Fusarium oxysporum
# Experiment: Fungitoxicity against Fusarium oxysporum assessed as inhibition of mycelia growth at 28 +/- 1 degC at 10 ug/mL for 96 hr by poisoned food technique
# Format: functional
# How it was run: as §1
row,Structure (SMILES),inhibition at 10 µg/mL
1,Cc1ccc([Se](=O)(=O)c2ncn([C@H]3C[C@H](O)[C@@H](CO)O3)n2)cc1,61%
2,COc1ccc([Se](=O)(=O)c2ncn([C@H]3C[C@H](OC(C)=O)[C@@H](COC(C)=O)O3)n2)cc1,17%
3,Cc1ccc([Se](=O)(=O)c2ncn([C@@H]3O[C@H](CO)[C@@H](O)[C@H]3O)n2)cc1,62%
4,CC(=O)OC[C@H]1O[C@@H](n2cnc([Se](=O)(=O)c3ccc(C)cc3)n2)[C@H](OC(C)=O)[C@@H]1OC(C)=O,17%
5,CC(=O)OC[C@H]1O[C@@H](n2cnc([Se](=O)(=O)c3ccccc3)n2)[C@H](OC(C)=O)[C@@H]1OC(C)=O,15%
6,COc1ccc([Se](=O)(=O)c2ncn([C@@H]3O[C@H](COC(C)=O)[C@@H](OC(C)=O)[C@H]3OC(C)=O)n2)cc1,16%
7,COc1ccc([Se](=O)(=O)c2ncn([C@@H]3O[C@H](CO)[C@@H](O)[C@H]3O)n2)cc1,55%
8,CC(=O)OC[C@H]1O[C@@H](n2cnc([Se](=O)(=O)c3ccc([N+](=O)[O-])cc3)n2)C[C@@H]1OC(C)=O,16%
9,O=[N+]([O-])c1ccc([Se](=O)(=O)c2ncn([C@H]3C[C@H](O)[C@@H](CO)O3)n2)cc1,41%
10,O=[Se](=O)(c1ccc(Cl)cc1)c1ncn([C@H]2C[C@H](O)[C@@H](CO)O2)n1,32%

# Test system: Penicillium citrinum
# Experiment: Fungitoxicity against Penicillium citrinum assessed as inhibition of mycelia growth at 28 +/- 1 degC at 100 ug/mL for 96 hr by poisoned food technique
# Format: functional
# How it was run: as §1
row,Structure (SMILES),inhibition at 100 µg/mL
1,Cc1ccc([Se](=O)(=O)c2ncn([C@H]3C[C@H](O)[C@@H](CO)O3)n2)cc1,74%
2,COc1ccc([Se](=O)(=O)c2ncn([C@H]3C[C@H](OC(C)=O)[C@@H](COC(C)=O)O3)n2)cc1,35%
3,Cc1ccc([Se](=O)(=O)c2ncn([C@@H]3O[C@H](CO)[C@@H](O)[C@H]3O)n2)cc1,78%
4,CC(=O)OC[C@H]1O[C@@H](n2cnc([Se](=O)(=O)c3ccc(C)cc3)n2)[C@H](OC(C)=O)[C@@H]1OC(C)=O,42%
5,CC(=O)OC[C@H]1O[C@@H](n2cnc([Se](=O)(=O)c3ccccc3)n2)[C@H](OC(C)=O)[C@@H]1OC(C)=O,30%
6,COc1ccc([Se](=O)(=O)c2ncn([C@@H]3O[C@H](COC(C)=O)[C@@H](OC(C)=O)[C@H]3OC(C)=O)n2)cc1,32%
7,COc1ccc([Se](=O)(=O)c2ncn([C@@H]3O[C@H](CO)[C@@H](O)[C@H]3O)n2)cc1,49%
8,CC(=O)OC[C@H]1O[C@@H](n2cnc([Se](=O)(=O)c3ccc([N+](=O)[O-])cc3)n2)C[C@@H]1OC(C)=O,34%
9,O=[N+]([O-])c1ccc([Se](=O)(=O)c2ncn([C@H]3C[C@H](O)[C@@H](CO)O3)n2)cc1,63%
10,O=[Se](=O)(c1ccc(Cl)cc1)c1ncn([C@H]2C[C@H](O)[C@@H](CO)O2)n1,65%

# Test system: Fusarium oxysporum
# Experiment: Fungitoxicity against Fusarium oxysporum assessed as inhibition of mycelia growth at 28 +/- 1 degC at 1000 ug/mL for 96 hr by poisoned food technique
# Format: functional
# How it was run: as §1
row,Structure (SMILES),inhibition at 1000 µg/mL
1,Cc1ccc([Se](=O)(=O)c2ncn([C@H]3C[C@H](O)[C@@H](CO)O3)n2)cc1,81%
2,COc1ccc([Se](=O)(=O)c2ncn([C@H]3C[C@H](OC(C)=O)[C@@H](COC(C)=O)O3)n2)cc1,65%
3,Cc1ccc([Se](=O)(=O)c2ncn([C@@H]3O[C@H](CO)[C@@H](O)[C@H]3O)n2)cc1,88%
4,CC(=O)OC[C@H]1O[C@@H](n2cnc([Se](=O)(=O)c3ccc(C)cc3)n2)[C@H](OC(C)=O)[C@@H]1OC(C)=O,52%
5,CC(=O)OC[C@H]1O[C@@H](n2cnc([Se](=O)(=O)c3ccccc3)n2)[C@H](OC(C)=O)[C@@H]1OC(C)=O,41%
6,COc1ccc([Se](=O)(=O)c2ncn([C@@H]3O[C@H](COC(C)=O)[C@@H](OC(C)=O)[C@H]3OC(C)=O)n2)cc1,53%
7,COc1ccc([Se](=O)(=O)c2ncn([C@@H]3O[C@H](CO)[C@@H](O)[C@H]3O)n2)cc1,100%
8,CC(=O)OC[C@H]1O[C@@H](n2cnc([Se](=O)(=O)c3ccc([N+](=O)[O-])cc3)n2)C[C@@H]1OC(C)=O,54%
9,O=[N+]([O-])c1ccc([Se](=O)(=O)c2ncn([C@H]3C[C@H](O)[C@@H](CO)O3)n2)cc1,82%
10,O=[Se](=O)(c1ccc(Cl)cc1)c1ncn([C@H]2C[C@H](O)[C@@H](CO)O2)n1,81%

# Test system: Penicillium citrinum
# Experiment: Fungitoxicity against Penicillium citrinum assessed as inhibition of mycelia growth at 28 +/- 1 degC at 10 ug/mL for 96 hr by poisoned food technique
# Format: functional
# How it was run: as §1
row,Structure (SMILES),inhibition at 10 µg/mL
1,Cc1ccc([Se](=O)(=O)c2ncn([C@H]3C[C@H](O)[C@@H](CO)O3)n2)cc1,67%
2,COc1ccc([Se](=O)(=O)c2ncn([C@H]3C[C@H](OC(C)=O)[C@@H](COC(C)=O)O3)n2)cc1,24%
3,Cc1ccc([Se](=O)(=O)c2ncn([C@@H]3O[C@H](CO)[C@@H](O)[C@H]3O)n2)cc1,69%
4,CC(=O)OC[C@H]1O[C@@H](n2cnc([Se](=O)(=O)c3ccc(C)cc3)n2)[C@H](OC(C)=O)[C@@H]1OC(C)=O,21%
5,CC(=O)OC[C@H]1O[C@@H](n2cnc([Se](=O)(=O)c3ccccc3)n2)[C@H](OC(C)=O)[C@@H]1OC(C)=O,12%
6,COc1ccc([Se](=O)(=O)c2ncn([C@@H]3O[C@H](COC(C)=O)[C@@H](OC(C)=O)[C@H]3OC(C)=O)n2)cc1,17%
7,COc1ccc([Se](=O)(=O)c2ncn([C@@H]3O[C@H](CO)[C@@H](O)[C@H]3O)n2)cc1,39%
8,CC(=O)OC[C@H]1O[C@@H](n2cnc([Se](=O)(=O)c3ccc([N+](=O)[O-])cc3)n2)C[C@@H]1OC(C)=O,18%
9,O=[N+]([O-])c1ccc([Se](=O)(=O)c2ncn([C@H]3C[C@H](O)[C@@H](CO)O3)n2)cc1,33%
10,O=[Se](=O)(c1ccc(Cl)cc1)c1ncn([C@H]2C[C@H](O)[C@@H](CO)O2)n1,31%

# Test system: Fusarium oxysporum
# Experiment: Fungitoxicity against Fusarium oxysporum assessed as inhibition of mycelia growth at 28 +/- 1 degC at 100 ug/mL for 96 hr by poisoned food technique
# Format: functional
# How it was run: as §1
row,Structure (SMILES),inhibition at 100 µg/mL
1,Cc1ccc([Se](=O)(=O)c2ncn([C@H]3C[C@H](O)[C@@H](CO)O3)n2)cc1,75%
2,COc1ccc([Se](=O)(=O)c2ncn([C@H]3C[C@H](OC(C)=O)[C@@H](COC(C)=O)O3)n2)cc1,25%
3,Cc1ccc([Se](=O)(=O)c2ncn([C@@H]3O[C@H](CO)[C@@H](O)[C@H]3O)n2)cc1,80%
4,CC(=O)OC[C@H]1O[C@@H](n2cnc([Se](=O)(=O)c3ccc(C)cc3)n2)[C@H](OC(C)=O)[C@@H]1OC(C)=O,37%
5,CC(=O)OC[C@H]1O[C@@H](n2cnc([Se](=O)(=O)c3ccccc3)n2)[C@H](OC(C)=O)[C@@H]1OC(C)=O,32%
6,COc1ccc([Se](=O)(=O)c2ncn([C@@H]3O[C@H](COC(C)=O)[C@@H](OC(C)=O)[C@H]3OC(C)=O)n2)cc1,44%
7,COc1ccc([Se](=O)(=O)c2ncn([C@@H]3O[C@H](CO)[C@@H](O)[C@H]3O)n2)cc1,68%
8,CC(=O)OC[C@H]1O[C@@H](n2cnc([Se](=O)(=O)c3ccc([N+](=O)[O-])cc3)n2)C[C@@H]1OC(C)=O,28%
9,O=[N+]([O-])c1ccc([Se](=O)(=O)c2ncn([C@H]3C[C@H](O)[C@@H](CO)O3)n2)cc1,60%
10,O=[Se](=O)(c1ccc(Cl)cc1)c1ncn([C@H]2C[C@H](O)[C@@H](CO)O2)n1,56%

# From ChEMBL document CHEMBL3046804, “Synthesis and fungicidal activity of novel 3-(substituted/unsubstituted phenylselenonyl)-1-ribosyl/deoxyribosyl-1H-1,2,4-triazole” (2012)
